Assay results pooled from the literature.
Compare with care: the assays were run in different laboratories.
Target: Prostaglandin G/H synthase 1 (PTGS1, Ovis aries, UniProt P05979)
Effect on: enzyme activity
Action: inhibitor
Residues used in one study (P05979 25-600): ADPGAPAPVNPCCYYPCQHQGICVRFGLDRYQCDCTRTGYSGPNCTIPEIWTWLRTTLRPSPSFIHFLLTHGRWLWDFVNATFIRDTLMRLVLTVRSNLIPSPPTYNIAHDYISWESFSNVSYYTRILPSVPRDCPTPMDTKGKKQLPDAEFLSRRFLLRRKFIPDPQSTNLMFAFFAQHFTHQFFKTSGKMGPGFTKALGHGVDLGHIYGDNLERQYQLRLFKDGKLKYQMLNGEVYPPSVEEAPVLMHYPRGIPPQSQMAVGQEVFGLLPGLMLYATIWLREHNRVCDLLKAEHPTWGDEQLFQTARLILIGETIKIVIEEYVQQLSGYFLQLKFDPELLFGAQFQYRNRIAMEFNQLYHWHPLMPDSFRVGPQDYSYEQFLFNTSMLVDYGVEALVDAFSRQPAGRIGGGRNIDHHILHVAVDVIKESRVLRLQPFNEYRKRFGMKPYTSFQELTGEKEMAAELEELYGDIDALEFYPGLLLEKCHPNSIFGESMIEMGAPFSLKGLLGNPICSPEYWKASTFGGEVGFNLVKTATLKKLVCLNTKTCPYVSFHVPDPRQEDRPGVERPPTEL

SMILES | assay | IC50 [µM]
CC(C)Cc1ccc(-c2nn(-c3ccc(S(C)(=O)=O)cc3)cc2/C=N\N=C2/NC(=O)CS2)cc1 | – | 19.7
COc1ccc(F)c(-c2ccccc2OC)c1 | absorbance | 8.23
CS(=O)(=O)c1ccc(-n2cc(/C=N/N=c3\[nH]c(-c4ccc([N+](=O)[O-])cc4)cs3)c(-c3ccc(Br)cc3)n2)cc1 | – | 24.5
Cc1ccc(Nc2c(-c3ccc(S(C)(=O)=O)cc3)nc3cccc(C)n23)cc1 | fluorescence | 19.6
NS(=O)(=O)c1ccc(-c2ncc(Cl)cc2-c2nc3ccccc3s2)cc1 | absorbance | > 100
C[C@@H]1O[C@@H](O[C@H]2[C@H](Oc3c(-c4ccc(O)cc4)oc4cc(O)cc(O)c4c3=O)O[C@H](CO[C@@H]3O[C@H](CO)[C@@H](O)[C@H](O)[C@H]3O)[C@@H](O)[C@@H]2O)[C@H](O)[C@H](O)[C@H]1O | absorbance | 21.8
Cc1ccc(-c2nn(-c3ccc(S(C)(=O)=O)cc3)cc2/C=N\N=c2/[nH]c(-c3ccc([N+](=O)[O-])cc3)cs2)cc1 | – | 49.6
O=[N+]([O-])c1ccc(-c2ccccc2F)cc1 | absorbance | 10.1
Cc1ccc(Nc2c(-c3ccc(S(C)(=O)=O)cc3)nc3ccccn23)cc1 | fluorescence | 23.1
Cc1ccc(/C=C2\C=C(CC(=O)O)c3cc(F)ccc32)cc1 | – | 3.2
Cc1cccn2c(Nc3ccc(Cl)cc3)c(-c3ccc(S(C)(=O)=O)cc3)nc12 | fluorescence | 29.4
COc1ccccc1-c1ccc([N+](=O)[O-])cc1 | absorbance | 8.79
Cc1ccc(Nc2c(-c3ccc(S(C)(=O)=O)cc3)nc3c(C)cccn23)cc1 | fluorescence | 35.6
CSc1ccc(/C=C2\C=C(CC(=O)NS(=O)(=O)c3ccc(C(F)(F)F)cc3)c3cc(F)ccc32)cc1 | – | 3.9
CC(C)Cc1ccc(-c2nn(-c3ccc(S(C)(=O)=O)cc3)cc2/C=N/N=c2\[nH]c(-c3ccc(Br)cc3)cs2)cc1 | – | 27.5
COc1ccc(Nc2c(-c3ccc(S(C)(=O)=O)cc3)nc3ccccn23)cc1 | fluorescence | 16.5
COc1ccc(-c2nn(-c3ccc(S(C)(=O)=O)cc3)cc2C=N/N=c2\[nH]c(-c3ccc([N+](=O)[O-])cc3)cs2)cc1 | – | 23.2
Cc1ccc(-c2nc3ccccc3s2)c(-c2ccc(S(N)(=O)=O)cc2)c1 | absorbance | > 100
CSc1ccc(/C=C2\C=C(CC(=O)NS(=O)(=O)c3ccc4ccccc4c3)c3cc(F)ccc32)cc1 | – | 2
COc1ccc(F)c(-c2ccccc2F)c1 | absorbance | 9.98
CS(=O)(=O)c1ccc(-c2nc3ccccn3c2Nc2ccc(F)cc2)cc1 | fluorescence | 23.8
CS(=O)(=O)c1ccc(-c2ncccc2-c2nc3ccccc3s2)cc1 | absorbance | > 100
Cc1cccn2c(Nc3ccccc3)c(-c3ccc(S(C)(=O)=O)cc3)nc12 | fluorescence | 35.6
O=[N+]([O-])c1cccc(-c2ccccc2F)c1F | absorbance | 10.2
